According to ChEMBL document CHEMBL4673378, “Investigating the effects of the core nitrogen atom configuration on the thermodynamic solubility of 6,5-bicyclic heterocycles” (Bioorg Med Chem Lett, 2021):
Converted amounts (≈) assume the structure as drawn.

Tests used:
Type in all cases: physicochemical
[1] = Melting point of the compound using crystalline form of sample
[2] = Ionization constant, pKa of the compound
[3] = Lipophilicity, log D of the compound at pH 7.4 by chromatographic reverse phase method; details: reverse phase chromatography
[4] = Thermodynamic solubility of compound in SLF at pH 6.9 using crystalline form of sample; details: read-out: Therm_solubility
Method in brief: (§1)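 Thermodynamic solubility was measured from solid in Simulated Lung Fluid, buffered at pH 6.9 and containing 0.75 mM lecithin plus bovine serum albumin, reported in μg/mL. Runs were at least duplicate unless otherwise footnoted. Amorphous or crystalline material was used, as the line states.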

[5] = Kinetic solubility of the compound at pH 7.4 using crystalline form of sample; details: read-out: Kinetic_solubility
Method in brief: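 Solubility at pH 7.4 measured from a 10 mM DMSO stock (stock concentration) of crystalline material, reported in μg/mL. Runs were at least duplicate unless otherwise footnoted.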

[6] = Thermodynamic solubility of compound in FaSSIF at pH 6.5 using crystalline form of sample; details: read-out: Therm_solubility
Method in brief: (§2)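 Thermodynamic solubility in Fasted State Simulated Intestinal Fluid, buffered at pH 6.5 and containing 0.75 mM lecithin, reported in μg/mL. Runs were at least duplicate unless otherwise footnoted. Solid form was amorphous or crystalline, as the line states.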

[7] = Melting point of the compound using amorphous form of sample
[8] = Thermodynamic solubility of compound in SLF at pH 6.9 using amorphous form of sample; details: read-out: Therm_solubility; method in brief: as §1
[9] = Thermodynamic solubility of compound in FaSSIF at pH 6.5 using amorphous form of sample; details: read-out: Therm_solubility; method in brief: as §2

| SMILES | Tm [1] [°C] | pKa [2] | chromatographic logD [3] | solubility thermodynamic [4] [µg/mL] | solubility kinetic [5] [µg/mL] | solubility thermodynamic [6] [µg/mL] | Tm [7] [°C] | solubility thermodynamic [8] [µg/mL] | solubility thermodynamic [9] [µg/mL] |
| --- | --- | --- | --- | --- | --- | --- | --- | --- | --- |
| COc1ccc(-c2c(C)nn3c(NCc4cccnc4)nc(C)nc23)cc1OC | 149 | 2.5 | 4.5 | 36 (≈ 92.2 µM) | > 150 | 36 (≈ 92.2 µM) | – | – | – |
| COc1ccc(-c2c(C)nc3c(NCC4CCOCC4)nc(C)cn23)cc1OC | – | 5.6 | 5.2 | – | 99 (≈ 250 µM) | – | 93 | 10 (≈ 25.2 µM) | 7 (≈ 17.7 µM) |
| COc1ccc(-c2c(C)nc3c(NCc4ccc(C(N)=O)cc4)cc(C)cn23)cc1OC | 203 | 6.6 | 4.3 | 2 (≈ 4.65 µM) | 29 (≈ 67.4 µM) | 6 (≈ 13.9 µM) | – | – | – |
| COc1ccc(-c2c(C)nn3c(NCc4cccnc4)cc(C)nc23)cc1OC | 149 | 5.4 | 4.3 | 39 (≈ 100 µM) | > 107 | 141 (≈ 362 µM) | – | – | – |
| COc1ccc(-c2c(C)nn3c(NCC4CCOCC4)nc(C)nc23)cc1OC | 143 | 3.1 | 5.1 | 18 (≈ 45.3 µM) | > 165 | 29 (≈ 73 µM) | – | – | – |
| COc1ccc(-c2c(C)nc3c(NCc4cccnc4)nc(C)cn23)cc1OC | – | 5.3 | 4.5 | – | 67 (≈ 172 µM) | – | 128 | 58 (≈ 149 µM) | 335 (≈ 860 µM) |
| COc1ccc(-c2c(C)nc3c(NCc4cccnc4)cc(C)cn23)cc1OC | 85 | 6.5 | 4.9 | 33 (≈ 84.9 µM) | 86 (≈ 221 µM) | 109 (≈ 281 µM) | – | – | – |
| COc1ccc(-c2c(C)nc3c(NCc4ccc(C(N)=O)cc4)nc(C)cn23)cc1OC | – | 5 | 3.9 | – | 53 (≈ 123 µM) | – | 191 | 9 (≈ 20.9 µM) | 32 (≈ 74.2 µM) |
| COc1ccc(-c2c(C)nc3c(NCC4CCOCC4)cc(C)cn23)cc1OC | 90 | 6.7 | 6 | 29 (≈ 73.3 µM) | 64 (≈ 162 µM) | 233 (≈ 589 µM) | – | – | – |
| COc1ccc(-c2c(C)nn3c(NCC4CCOCC4)cc(C)nc23)cc1OC | 157 | 5.7 | 5.2 | 18 (≈ 45.4 µM) | > 180 | 25 (≈ 63.1 µM) | – | – | – |
| COc1ccc(-c2c(C)nn3c(NCc4ccc(N(C)C)cc4)nc(C)nc23)cc1OC | 167 | 2.9 | 3.9 | 10 (≈ 23.1 µM) | 19 (≈ 43.9 µM) | 32 (≈ 74 µM) | – | – | – |
| COc1ccc(-c2c(C)nn3c(NCc4ccc(C(N)=O)cc4)nc(C)cc23)cc1OC | 194 | 3.8 | 4.8 | < 6 | 19 (≈ 44 µM) | 5 (≈ 11.6 µM) | – | – | – |
| COc1ccc(-c2c(C)nn3c(NCC4CCOCC4)nc(C)cc23)cc1OC | 104 | 4.4 | 6.4 | 3 (≈ 7.57 µM) | 44 (≈ 111 µM) | 13 (≈ 32.8 µM) | – | – | – |
| COc1ccc(-c2c(C)nn3c(NCc4ccc(N(C)C)cc4)cc(C)nc23)cc1OC | 238 | 5.4 | 3.7 | 1 (≈ 2.32 µM) | 79 (≈ 183 µM) | 15 (≈ 34.8 µM) | – | – | – |
| COc1ccc(-c2c(C)nn3c(NCc4cccnc4)nc(C)cc23)cc1OC | 101 | 2.8 | 5.5 | 6 (≈ 15.4 µM) | 35 (≈ 89.9 µM) | 31 (≈ 79.6 µM) | – | – | – |
